By IC50 is commonly meant the concentration at which inhibition is half-maximal. The low end stands for inhibition by little substance, the high end for a need for much substance.

This passage reports IC50 results from ChEMBL document CHEMBL1128525, “The role of water molecules in the structure-based design of (5-hydroxynorvaline)-2-cyclosporin: synthesis, biological activity, and crystallographic analysis with cyclophilin A” (J Med Chem, 1995).

The species entered for one assay is Mus musculus. As to the kind of experiment: The compound was evaluated in vitro for the immunosuppressive activity in mouse mixed lymphocyte reaction (MLR_M). The class given is functional. Put shortly: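 Cellular immunosuppression read in the mouse mixed lymphocyte reaction or the interleukin-2 reporter gene assay. The IC50 in nM is the mean of three independent experiments.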

For assay [1], the target named is T1, Peptidyl-prolyl cis-trans isomerase A (Homo sapiens, UniProt P62937). As to the kind of experiment: In vitro binding affinity against cyclophilin A by ELISA. On the technique in general: ELISA stands for enzyme-linked immunosorbent assay.
T1 sequence (P62937 whole entry): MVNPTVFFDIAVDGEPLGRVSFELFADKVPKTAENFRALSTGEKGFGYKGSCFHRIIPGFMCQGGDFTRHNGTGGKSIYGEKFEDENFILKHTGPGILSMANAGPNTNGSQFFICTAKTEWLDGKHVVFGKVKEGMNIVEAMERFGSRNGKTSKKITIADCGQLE
In assay [2] the target is T1, Peptidyl-prolyl cis-trans isomerase A. As to the kind of experiment: In vitro binding affinity against cyclophilin A by rotamase assay.

With `C/C=C/C[C@@H](C)[C@@H](O)[C@@H]1C(=O)N[C@H](CCC)C(=O)N(C)[C@@H](CO)C(=O)N(C)[C@H](CC(C)C)C(=O)N[C@H](C(C)C)C(=O)N(C)[C@H](CC(C)C)C(=O)N[C@H](C)C(=O)N[C@@H](C)C(=O)N(C)[C@H](CC(C)C)C(=O)N(C)[C@H](CC(C)C)C(=O)N(C)[C@H](C(C)C)C(=O)N1C`, the IC50 in the assay listed under Mus musculus is 56 nM; in assay [1], 93 nM; in assay [2], 48 nM.
For `C/C=C/C[C@@H](C)[C@@H](O)[C@@H]1C(=O)N[C@H](CCCO)C(=O)N(C)CC(=O)N(C)[C@H](CC(C)C)C(=O)N[C@H](C(C)C)C(=O)N(C)[C@H](CC(C)C)C(=O)N[C@H](C)C(=O)N[C@@H](C)C(=O)N(C)[C@H](CC(C)C)C(=O)N(C)[C@H](CC(C)C)C(=O)N(C)[C@H](C(C)C)C(=O)N1C`, in that order: 140 nM, 450 nM and 256 nM.
The like results for `C/C=C/C[C@@H](C)[C@@H](O)[C@H]1C(=O)N[C@@H](CCC)C(=O)N(C)CC(=O)N(C)[C@@H](CC(C)C)C(=O)N[C@@H](C(C)C)C(=O)N(C)[C@@H](CC(C)C)C(=O)N[C@@H](C)C(=O)N[C@H](C)C(=O)N(C)[C@@H](CC(C)C)C(=O)N(C)[C@@H](CC(C)C)C(=O)N(C)[C@@H](C(C)C)C(=O)N1C` [GECLOSPORIN] were, in that order, 46 nM, 310 nM and 130 nM.
